# What was measured:
# [1] = AUCinfinity in BALB/c mouse at 10 mg/kg, po by HPLC analysis; assay type: ADME, organism-based; conditions: in vivo
# In short: (§1)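 Female BALB/c mice dosed 5 mg/kg i.v. in 10% DMSO/10% cyclodextrin in saline, or 10 mg/kg i.p. or orally at 1 mg/mL in 40% PEG400/saline. Plasma taken at 5, 10, 15, 30, 60, 90, 120, 180, 240 and 360 min, three mice per time. Acetonitrile precipitation, C18 HPLC with UV detection at 329 nm against a plasma standard curve. Parameters derived from mean concentrations.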
# [2] = Ratio of drug level in tumor to plasma of human SW620 cell xenografted athymic nude CD1 mouse at 10 mg/kg, ip measured after 90 mins by HPLC analysis; assay type: ADME, organism-based; conditions: tumor and plasma
# In short: (§2)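 Female CD-1 nu/nu mice bearing s.c. flank SW620 tumours (1×10^7 cells, ~650 mm³ at 10–14 days) given 10 mg/kg i.p. Tissues snap frozen, homogenised 1:3 in PBS. Acetonitrile precipitation, C18 HPLC with acetate pH 5/acetonitrile 75:25 mobile phase, UV 329 nm; tissue levels by method of addition. Tissue/plasma ratio, mean of three mice per time.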
# [3] = Ratio of drug level in brain to plasma of human SW620 cell xenografted athymic nude CD1 mouse at 10 mg/kg, ip measured after 15 mins by HPLC analysis; assay type: ADME, organism-based; conditions: brain and plasma, read-out: BPR; in short: as §2
# [4] = Ratio of drug level in spleen to plasma of human SW620 cell xenografted athymic nude CD1 mouse at 10 mg/kg, ip measured after 60 mins by HPLC analysis; assay type: ADME, organism-based; in short: as §2
# [5] = Elimination half life in BALB/c mouse at 5 mg/kg, iv by HPLC analysis; assay type: ADME, organism-based; conditions: in vivo, read-out: beta t1/2; in short: as §1
# [6] = AUCinfinity in BALB/c mouse at 10 mg/kg, ip by HPLC analysis; assay type: ADME, organism-based; conditions: in vivo; in short: as §1
# [7] = Tmax in BALB/c mouse at 10 mg/kg, ip by HPLC analysis; assay type: ADME, organism-based; conditions: in vivo; in short: as §1
# [8] = Cmax in BALB/c mouse at 5 mg/kg, iv by HPLC analysis; assay type: ADME, organism-based; conditions: in vivo; in short: as §1
# [9] = AUClast in BALB/c mouse at 10 mg/kg, po by HPLC analysis; assay type: ADME, organism-based; conditions: in vivo; in short: as §1
# [10] = biological target: T1, DNA-dependent protein kinase catalytic subunit (Homo sapiens, UniProt P78527); test: Inhibition of human HeLa cell nuclear extract purified DNA-PK using p53 peptide as substrate by ELISA
# [11] = Inhibition of DNA-PK in Chinese hamster DNA-PK proficient V3-YAC cells assessed as potentiation of ionizing radiation-induced cytotoxicity by measuring fold change in radiation LD90 at 0.5 umol/L preincubated for 1 hr followed by gamma-irradiation and measured after 16 hrs by crystal violet staining based assay relative to radiation alone; design: species or system Cricetulus griseus; conditions: dose 0.5 µmol/L; time 17 hrs; condition cancer
# In short: (§3)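 V3-YAC Chinese hamster ovary cells (human DNA-PKcs YAC, kept in 500 μg/mL G-418), RPMI 1640/10% FBS. Cells reseeded drug-free, colonies crystal violet stained after 10–14 days; LD90 ratio without/with inhibitor (DMR90).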
# SW-620 [12] = test: Induction of DNA damage in human SW620 cells assessed as formation of gammaH2AX phosphorylation foci per cell at 1 umol/L measured after 1 hr by DAPI staining based immunofluorescence microscopic analysis; assay type: toxicity; conditions: sw-620, 1 h, 1 µM, dose 1 µmol/L
# In short: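 SW620 cells on coverslips at 50–70% confluence, preincubated 1 h ± 1 μmol/L agent, then 1 μmol/L etoposide for 1 h, washed three times, and kept ± agent for up to 24 h. Fixation in −20 °C methanol, then anti-γH2AX Ser139 antibody with FITC secondary and DAPI mounting. Foci counted in 30 nuclei from three areas per sample, in triplicate.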
# [13] = biological target: T1, DNA-dependent protein kinase catalytic subunit; conditions: LoVo, dose 1.0 µmol/L, time 17.0 hrs
# [14] = Ratio of drug level in spleen to plasma of human SW620 cell xenografted athymic nude CD1 mouse at 10 mg/kg, ip measured after 15 mins by HPLC analysis; assay type: ADME, organism-based; in short: as §2
# [15] = Oral bioavailability in BALB/c mouse at 10 mg/kg by HPLC analysis; assay type: ADME, organism-based; conditions: in vivo; in short: as §1
# [16] = Ratio of drug level in liver to plasma of human SW620 cell xenografted athymic nude CD1 mouse at 10 mg/kg, ip measured after 240 mins by HPLC analysis; assay type: ADME, organism-based; in short: as §2
# [17] = Ratio of drug level in liver to plasma of human SW620 cell xenografted athymic nude CD1 mouse at 10 mg/kg, ip measured after 15 mins by HPLC analysis; assay type: ADME, organism-based; in short: as §2
# [18] = Ratio of drug level in brain to plasma of human SW620 cell xenografted athymic nude CD1 mouse at 10 mg/kg, ip measured after 90 mins by HPLC analysis; assay type: ADME, organism-based; conditions: brain and plasma, read-out: BPR; in short: as §2
# [19] = Ratio of drug level in brain to plasma of human SW620 cell xenografted athymic nude CD1 mouse at 10 mg/kg, ip measured after 60 mins by HPLC analysis; assay type: ADME, organism-based; conditions: brain and plasma, read-out: BPR; in short: as §2
# [20] = biological target: T1, DNA-dependent protein kinase catalytic subunit; conditions: SW620, dose 1.0 µmol/L, time 17.0 hrs
# [21] = Ratio of drug level in brain to plasma of human SW620 cell xenografted athymic nude CD1 mouse at 10 mg/kg, ip measured after 30 mins by HPLC analysis; assay type: ADME, organism-based; conditions: brain and plasma, read-out: BPR; in short: as §2
# [22] = Inhibition of DNA-PK in Chinese hamster DNA-PK proficient V3-YAC cells assessed as potentiation of etoposide-induced cytotoxicity by measuring fold change in etoposide LD90 at 0.5 umol/L measured after 16 hrs by crystal violet staining based assay relative to etoposide alone; design: species or system Cricetulus griseus; conditions: dose 0.5 µmol/L, condition cancer; in short: as §3
# SW-620 [23] = test: Cell cycle arrest in human SW620 cells assessed as increase in G1-phase cell population at 1 umol/L measured after 16 hrs by propidium iodide staining based flow cytometry relative to control; conditions: sw-620, 16 h, 1 µM
# [24] = Toxicity in human SW620 cell xenografted athymic nude CD1 mouse assessed as maximum body weight loss at 10 mg/kg, ip administered 5 times daily for 5 days relative to control; assay type: organism-based, SW-620; conditions: in vivo, 120 h, time 5 day
# In short: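 CD-1 nude mice carry palpable s.c. SW620 xenografts (~5×5 mm, 8-10 days), five per group. Treated i.p. daily for 5 days with saline, agent in 40% PEG 400/saline, etoposide phosphate 11.35 mg/kg (equal to 10 mg/kg etoposide), or both, agent given immediately before etoposide phosphate. Read-outs are median relative tumour volume, time to 4× volume (growth delay) and body weight.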
# [25] = Ratio of drug level in kidney to plasma of human SW620 cell xenografted athymic nude CD1 mouse at 10 mg/kg, ip measured after 15 mins by HPLC analysis; assay type: ADME, organism-based; conditions: kidney and plasma; in short: as §2
# [26] = Ratio of drug level in kidney to plasma of human SW620 cell xenografted athymic nude CD1 mouse at 10 mg/kg, ip measured after 240 mins by HPLC analysis; assay type: ADME, organism-based; in short: as §2
# T1 sequence (P78527 whole entry): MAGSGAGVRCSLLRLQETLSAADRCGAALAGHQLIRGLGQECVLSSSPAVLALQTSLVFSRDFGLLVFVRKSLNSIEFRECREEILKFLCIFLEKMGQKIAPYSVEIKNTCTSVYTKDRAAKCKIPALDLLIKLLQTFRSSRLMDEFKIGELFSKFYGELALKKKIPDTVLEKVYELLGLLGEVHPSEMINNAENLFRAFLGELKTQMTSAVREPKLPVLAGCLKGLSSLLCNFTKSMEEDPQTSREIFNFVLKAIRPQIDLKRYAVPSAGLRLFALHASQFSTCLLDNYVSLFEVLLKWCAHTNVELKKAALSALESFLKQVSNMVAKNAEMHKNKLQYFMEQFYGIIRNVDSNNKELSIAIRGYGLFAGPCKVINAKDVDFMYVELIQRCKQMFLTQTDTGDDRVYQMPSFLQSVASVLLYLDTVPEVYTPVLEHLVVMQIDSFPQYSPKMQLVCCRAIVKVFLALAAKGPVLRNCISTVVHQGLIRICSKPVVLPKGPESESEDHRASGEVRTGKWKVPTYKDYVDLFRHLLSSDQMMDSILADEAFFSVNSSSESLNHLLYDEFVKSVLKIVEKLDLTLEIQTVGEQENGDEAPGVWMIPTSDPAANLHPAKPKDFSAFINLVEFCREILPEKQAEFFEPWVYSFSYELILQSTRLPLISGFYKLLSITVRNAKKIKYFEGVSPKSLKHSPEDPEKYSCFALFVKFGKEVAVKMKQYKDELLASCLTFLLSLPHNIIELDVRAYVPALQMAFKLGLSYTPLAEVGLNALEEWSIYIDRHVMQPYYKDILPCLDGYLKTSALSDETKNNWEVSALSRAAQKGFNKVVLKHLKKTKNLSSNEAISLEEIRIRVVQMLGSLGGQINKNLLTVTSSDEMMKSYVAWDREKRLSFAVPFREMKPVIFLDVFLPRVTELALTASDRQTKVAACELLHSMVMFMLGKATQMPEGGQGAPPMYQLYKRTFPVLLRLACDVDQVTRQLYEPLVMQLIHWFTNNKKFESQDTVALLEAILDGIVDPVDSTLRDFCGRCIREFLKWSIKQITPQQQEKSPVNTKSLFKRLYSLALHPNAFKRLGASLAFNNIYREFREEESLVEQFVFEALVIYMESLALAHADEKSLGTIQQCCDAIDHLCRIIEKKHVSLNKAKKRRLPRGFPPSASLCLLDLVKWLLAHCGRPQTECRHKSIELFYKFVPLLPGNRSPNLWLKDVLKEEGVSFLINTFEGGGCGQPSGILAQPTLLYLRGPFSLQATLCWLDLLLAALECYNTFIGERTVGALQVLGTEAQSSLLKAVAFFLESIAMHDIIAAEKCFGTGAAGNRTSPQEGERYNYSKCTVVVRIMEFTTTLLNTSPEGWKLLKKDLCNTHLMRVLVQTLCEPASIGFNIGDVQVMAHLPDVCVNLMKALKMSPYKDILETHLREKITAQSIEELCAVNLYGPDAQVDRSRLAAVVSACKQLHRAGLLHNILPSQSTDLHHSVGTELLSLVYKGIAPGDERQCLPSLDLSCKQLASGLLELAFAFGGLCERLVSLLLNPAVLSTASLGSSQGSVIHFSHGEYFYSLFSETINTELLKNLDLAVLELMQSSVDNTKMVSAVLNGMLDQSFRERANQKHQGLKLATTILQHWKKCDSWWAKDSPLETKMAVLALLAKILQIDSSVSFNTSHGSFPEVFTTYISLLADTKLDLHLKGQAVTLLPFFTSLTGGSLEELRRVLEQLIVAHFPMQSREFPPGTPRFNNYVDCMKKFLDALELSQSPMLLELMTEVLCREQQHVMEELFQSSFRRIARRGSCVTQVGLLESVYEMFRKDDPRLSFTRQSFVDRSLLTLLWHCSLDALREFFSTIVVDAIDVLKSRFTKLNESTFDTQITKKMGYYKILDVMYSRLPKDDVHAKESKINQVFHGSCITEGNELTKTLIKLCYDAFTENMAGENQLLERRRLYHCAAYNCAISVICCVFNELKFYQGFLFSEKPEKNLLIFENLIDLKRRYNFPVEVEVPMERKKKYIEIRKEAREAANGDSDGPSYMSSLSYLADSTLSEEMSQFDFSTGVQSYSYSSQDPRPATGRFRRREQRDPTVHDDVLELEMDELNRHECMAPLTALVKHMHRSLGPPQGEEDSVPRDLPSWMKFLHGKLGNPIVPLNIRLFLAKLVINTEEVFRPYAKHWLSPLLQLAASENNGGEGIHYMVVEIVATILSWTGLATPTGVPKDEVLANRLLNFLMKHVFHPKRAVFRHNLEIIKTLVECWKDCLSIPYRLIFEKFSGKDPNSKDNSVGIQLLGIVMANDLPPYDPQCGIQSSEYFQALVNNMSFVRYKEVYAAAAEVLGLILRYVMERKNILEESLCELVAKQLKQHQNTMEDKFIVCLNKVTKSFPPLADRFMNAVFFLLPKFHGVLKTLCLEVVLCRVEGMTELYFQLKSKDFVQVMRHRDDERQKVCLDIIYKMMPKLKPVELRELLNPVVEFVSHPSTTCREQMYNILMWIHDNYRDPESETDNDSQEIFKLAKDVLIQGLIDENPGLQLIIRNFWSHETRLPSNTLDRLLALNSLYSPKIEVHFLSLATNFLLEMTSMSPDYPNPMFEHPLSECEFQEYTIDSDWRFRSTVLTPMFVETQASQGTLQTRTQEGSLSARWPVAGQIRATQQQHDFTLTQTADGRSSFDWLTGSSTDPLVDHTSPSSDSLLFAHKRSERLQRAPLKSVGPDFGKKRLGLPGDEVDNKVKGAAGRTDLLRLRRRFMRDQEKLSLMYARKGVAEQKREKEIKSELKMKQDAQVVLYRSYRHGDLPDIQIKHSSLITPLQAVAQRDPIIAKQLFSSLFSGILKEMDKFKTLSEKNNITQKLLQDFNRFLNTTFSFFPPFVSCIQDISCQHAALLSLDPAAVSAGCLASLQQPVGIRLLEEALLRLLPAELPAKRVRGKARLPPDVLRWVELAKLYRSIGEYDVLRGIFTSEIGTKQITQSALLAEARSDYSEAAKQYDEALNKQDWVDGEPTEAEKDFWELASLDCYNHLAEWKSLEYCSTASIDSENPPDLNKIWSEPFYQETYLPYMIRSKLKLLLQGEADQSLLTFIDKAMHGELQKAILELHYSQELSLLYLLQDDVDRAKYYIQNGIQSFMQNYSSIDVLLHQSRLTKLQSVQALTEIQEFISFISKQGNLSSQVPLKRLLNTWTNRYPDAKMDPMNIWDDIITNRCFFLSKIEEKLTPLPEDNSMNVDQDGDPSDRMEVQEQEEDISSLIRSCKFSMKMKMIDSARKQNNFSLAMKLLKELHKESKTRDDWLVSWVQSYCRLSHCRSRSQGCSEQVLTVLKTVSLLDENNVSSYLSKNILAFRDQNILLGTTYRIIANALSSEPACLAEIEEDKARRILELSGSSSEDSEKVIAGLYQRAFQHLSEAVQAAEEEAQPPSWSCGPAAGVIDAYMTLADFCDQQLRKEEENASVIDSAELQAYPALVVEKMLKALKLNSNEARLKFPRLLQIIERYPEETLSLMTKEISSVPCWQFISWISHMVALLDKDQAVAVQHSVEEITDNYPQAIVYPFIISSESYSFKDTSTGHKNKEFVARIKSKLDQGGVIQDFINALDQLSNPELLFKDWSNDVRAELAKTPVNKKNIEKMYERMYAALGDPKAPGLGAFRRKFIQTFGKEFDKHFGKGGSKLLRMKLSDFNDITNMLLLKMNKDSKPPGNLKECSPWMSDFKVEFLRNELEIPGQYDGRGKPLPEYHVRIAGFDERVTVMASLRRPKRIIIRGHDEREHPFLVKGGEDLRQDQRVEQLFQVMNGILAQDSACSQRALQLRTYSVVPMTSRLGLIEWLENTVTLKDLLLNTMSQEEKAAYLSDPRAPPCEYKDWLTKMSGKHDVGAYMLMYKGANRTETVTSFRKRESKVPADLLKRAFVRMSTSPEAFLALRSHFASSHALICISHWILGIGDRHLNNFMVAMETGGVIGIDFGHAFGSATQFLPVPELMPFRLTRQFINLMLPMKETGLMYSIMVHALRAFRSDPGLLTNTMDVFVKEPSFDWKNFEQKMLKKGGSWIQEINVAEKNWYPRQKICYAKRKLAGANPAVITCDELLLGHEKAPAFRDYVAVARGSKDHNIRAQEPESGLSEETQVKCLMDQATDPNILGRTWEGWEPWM
smiles,measurement,setting,value
O=c1cc(N2CCOCC2)oc2c(-c3cccc4c3sc3ccccc34)cccc12,AUC(0-inf),[1],1200 ng·h/mL
same,Kp at 1.5 h,[2],1.5
same,Kp at 0.25 h,[3],1.1
same,Kp at 1 h,[4],3.2
same,half-life,[5],46 min
same,AUC(0-inf),[6],2530 ng·h/mL
same,Tmax,[7],5 min
same,Cmax,[8],1600 ng/mL
same,AUC(0-t),[9],817 ng·h/mL
same,IC50,[10],14 nM
same,fold change (FC),[11],1.6
same,Activity,SW-620 [12],0.13
same,LD90,[13],1 Gy
same,Kp at 0.25 h,[14],4.6
same,bioavailability,[15],33%
same,Kp at 4 h,[16],5
same,Kp at 0.25 h,[17],6.4
same,Kp at 1.5 h,[18],3
same,Kp at 1 h,[19],3.2
same,LD90,[20],1.1 Gy
same,Kp at 0.5 h,[21],2.2
same,fold change (FC),[22],2.3
same,Activity,SW-620 [23],15%
same,Activity,[24],12%
same,Kp at 0.25 h,[25],4.2
same,Kp at 4 h,[26],1
